Assay [1] can be described thus: HUVEC growth inhibition – cell-based, human, primary screen (AID 575;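 active = viability at or below 30% in both replicate assays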;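 note: 100% = median of untreated cell wells with 0.1% DMSO on each plate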). The following applies: HUVEC proliferation, CellTiter-Glo luminescence, 72 h; at 10 µM; stronger effect = lower value. The gist of the method: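 System: primary human umbilical vein endothelial cells; Quantity: 1250 endothelial cells in each well; Buffer or medium: supplemented EBM, 2% fetal bovine serum; Doses: one dose, 10 µM final, 0.1% DMSO; Incubation: 72 h compound incubation; Technique: ATP-based CellTiter-Glo luminescent read; Evaluation: percent of median DMSO-control luminescence; Controls: vehicle and MePR control wells.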
(In general: In ATP-based viability assays light output follows the ATP content of the culture.)

The nature of assay [2]: H69AR cell proliferation blockers – human, duplicate replicates, primary screen (AID 580;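 active = viability at or under a set limit in both replicates, limit being median viability minus 3 SD, cut at about 48% in these data, passing the limit was not always enough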;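 note: 100% = mean luminescence of untreated wells and 0% = no signal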). The conditions noted are these: H69AR lung tumor cells viability, ATP luminescence, 72 h; at 10 µM; stronger effect = lower value.
Assay [3] can be described thus: MRP1 drug-resistance reversers in H69AR cells – cell-based, doxorubicin co-treatment, pilot screen (AID 601). The following applies: CellTiter-Glo, 72 h, at 10 µM; for differential viability (reversal): stronger effect = higher value.
A short description of assay [4]: yeast transport mutant growth inhibition pilot in 384-well plates, post-Golgi transport modulator project (AID 636; in the data active = inhibition above about 31%). The conditions noted are these: absorbance 615 nm, about 18 h, stronger effect = higher value.
The nature of assay [5]: growth suppression of yeast trafficking mutant, preliminary HTS, modulators of trafficking downstream of Golgi apparatus project, 1536-format plate, OD 615 nm (AID 637; in the data active = inhibition above about 30%). The conditions noted are these: yeast transport mutant growth, absorbance 615 nm, 18 h; stronger effect = higher value.
The mark [6] stands for this setting: H69AR cells + 2 uM doxorubicin, measured here: viability with 2 uM doxorubicin, stronger effect = lower value.
Setting [7] is: H69AR cells, compound alone cytotoxicity.

As a reminder, the viability is a read-out of living cells in per cent, often relative to untreated cells. The inhibition is the drop in the measured response relative to a control, in per cent.

Activity calls are given as the source filed them.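 Rule for the calls, unless noted: active = viability loss from added drug above about 55%, and viability with drug at most 40%, in both replicates (limit read from the data, passing the limit was not always enough); inconclusive = both conditions met in only one replicate; inactive = neither replicate meets both conditions.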

Turning to `Cc1ccc(C)c(C(=O)CC2(O)C(=O)Nc3ccccc32)c1` (stereo not drawn), the viability in assay [1] was 109% (inactive); in assay [2], 105% (inactive); in assay [3] (setting [6]) it was 88%; in assay [3] (setting [7]), 105%. Also, in assay [3] (H69AR cells + 2 uM doxorubicin), the differential viability (reversal) was 17.1% (inactive). The inhibition in assay [4] is -3.6% (inactive); in assay [5], -7.3% (inactive).

In the case of `Cn1c(=O)c(=O)n(C)c2cc(S(=O)(=O)N3CCCCC3)ccc21`, the viability in assay [1] was 111% (inactive); in assay [2] it was 100% (inactive); in assay [3] (setting [6]), 84.3%; in assay [3] (setting [7]), 100%. Also, the differential viability (reversal) in assay [3] (H69AR cells + 2 uM doxorubicin) was 16.1% (inactive). In addition, the inhibition is -3.07% (inactive) in assay [4] and 0.16% (inactive) in assay [5].

For `Nc1nc(NCc2ccco2)nn1-c1ccccc1`, the viability in assay [1] was 98% (inactive); in assay [2] it was 96.7% (inactive); in assay [3] (setting [6]) it was 80.9%; in assay [3] (setting [7]), 96.7%. The differential viability (reversal) in assay [3] (H69AR cells + 2 uM doxorubicin) was 15.7% (inactive). The inhibition in assay [4] was -7.07% (inactive); in assay [5], 6.03% (inactive).

Consider `CCOC(=O)C1C(=O)OC(C)(C)C1C(C)C(=O)c1ccc(OC)cc1` (stereo not drawn), for which the viability is 112% (inactive) in assay [1], 96% (inactive) in assay [2], 92.7% in assay [3] (setting [6]) and 96% in assay [3] (setting [7]). Besides, the differential viability (reversal) in assay [3] (H69AR cells + 2 uM doxorubicin) is 3.24% (inactive). Also, the values for the inhibition in assay [4] and in assay [5] were -0.39% (inactive) and 18.6% (inactive), respectively.

As to `COCCn1c(N)c(C(=O)Nc2sc3c(c2C(=O)OC)CCCC3)c2nc3ccccc3nc21`, the viability in assay [1] was 82.6% (inactive); in assay [2], 92.3% (inactive); in assay [3] (setting [6]), 92.7%; in assay [3] (setting [7]) it was 92.3%. Moreover, the differential viability (reversal) in assay [3] (H69AR cells + 2 uM doxorubicin) was -0.35% (inactive). Besides, the values for the inhibition in assay [4] and in assay [5] were -4.42% (inactive) and 3.65% (inactive), respectively.

In the case of `CN(Cc1cnn(C)c1)C(=O)c1cc2ccccc2oc1=O`, the viability was 114% (inactive) in assay [1], 103% (inactive) in assay [2], 89.9% in assay [3] (setting [6]) and 103% in assay [3] (setting [7]). In addition, in assay [3] (H69AR cells + 2 uM doxorubicin), the differential viability (reversal) is 13.3% (inactive). For the same molecule, the figures for the inhibition in assay [4] and in assay [5] were -5.66% (inactive) and 2.06% (inactive), respectively.

As for `CCCS(=O)(=O)N1CCN(C(=O)CCC2CCCC2)CC1`, the viability was 101% (inactive) in assay [1], 85% (inactive) in assay [2], 84.1% in assay [3] (setting [6]) and 85% in assay [3] (setting [7]). The differential viability (reversal) in assay [3] (H69AR cells + 2 uM doxorubicin) is 0.865% (inactive). In addition, the inhibition in assay [4] is -3.29% (inactive); in assay [5] it was -1.11% (inactive).

`Cn1c(=O)[nH]c(=O)c2c1nc(NCCCn1ccnc1)n2Cc1cccc(Br)c1`: the viability in assay [1] is 90.3% (inactive); in assay [2], 81.7% (inactive); in assay [3] (setting [6]) it was 73.6%; in assay [3] (setting [7]), 81.7%. Moreover, the differential viability (reversal) in assay [3] (H69AR cells + 2 uM doxorubicin) is 8.09% (inactive). For the same molecule, the inhibition in assay [4] was -5.47% (inactive); in assay [5], 0.95% (inactive).

On to `CCCC1CCC(C(=O)Nn2c(C)nc3ccccc3c2=O)CC1` (stereo not drawn), for which the viability in assay [1] was 104% (inactive); in assay [2], 98.2% (inactive); in assay [3] (setting [6]), 83.3%; in assay [3] (setting [7]), 98.2%. The differential viability (reversal) in assay [3] (H69AR cells + 2 uM doxorubicin) is 14.9% (inactive). For the same molecule, the figures for the inhibition in assay [4] and in assay [5] were -3.16% (inactive) and 0.95% (inactive), respectively.

As to `O=C(CN1C(=O)CC(c2ccccc2)=Nc2ccccc21)NCc1ccco1`, the viability in assay [1] was 99.2% (inactive); in assay [2], 92.3% (inactive); in assay [3] (setting [6]), 79.4%; in assay [3] (setting [7]), 92.3%. Also, the differential viability (reversal) in assay [3] (H69AR cells + 2 uM doxorubicin) is 12.9% (inactive). The inhibition in assay [4] is -1.82% (inactive); in assay [5] it was 13.5% (inactive).

`c1ccc2c3nnc4n(c-3nc2c1)CCCS4`: the viability in assay [1] is 94% (inactive); in assay [2] it was 104% (inactive); in assay [3] (setting [6]), 92.7%; in assay [3] (setting [7]), 104%. Further, in assay [3] (H69AR cells + 2 uM doxorubicin), the differential viability (reversal) is 11.4% (inactive). In addition, the inhibition was -1.32% (inactive) in assay [4] and 4.6% (inactive) in assay [5].

For `O=C(NC1=NCCS1)c1nc(-c2ccccc2)n(-c2ccccc2)n1`, the viability in assay [1] was 70.4% (inactive); in assay [2], 101% (inactive); in assay [3] (setting [6]), 92.1%; in assay [3] (setting [7]), 101%. Also, the differential viability (reversal) in assay [3] (H69AR cells + 2 uM doxorubicin) is 8.75% (inactive). The inhibition is -3.73% (inactive) in assay [4] and 0.63% (inactive) in assay [5].

With `N#CCCn1cnc2ccccc21`, the viability in assay [1] is 108% (inactive); in assay [2] it was 104% (inactive); in assay [3] (setting [6]) it was 100%; in assay [3] (setting [7]), 104%. Also, the differential viability (reversal) in assay [3] (H69AR cells + 2 uM doxorubicin) is 3.56% (inactive). In addition, the inhibition in assay [4] was 0.52% (inactive); in assay [5] it was -3.97% (inactive).

Take `COc1cc2c(OC)cccc2cc1C(=O)O`: the viability is 95% (inactive) in assay [1], 88.2% (inactive) in assay [2], 85.7% in assay [3] (setting [6]) and 88.2% in assay [3] (setting [7]). The differential viability (reversal) in assay [3] (H69AR cells + 2 uM doxorubicin) was 2.57% (inactive). Besides, the inhibition was -1.32% (inactive) in assay [4] and 12.1% (inactive) in assay [5].

Consider `O=C(Nc1ccc(N2CCCC2=O)cc1)c1cccc(F)c1`, for which the viability is 109% (inactive) in assay [1], 99.9% (inactive) in assay [2], 78.2% in assay [3] (setting [6]) and 99.9% in assay [3] (setting [7]). Also, in assay [3] (H69AR cells + 2 uM doxorubicin), the differential viability (reversal) is 21.6% (inactive). Further, the values for the inhibition in assay [4] and in assay [5] were -4.61% (inactive) and 0.95% (inactive), respectively.

Consider `Cc1ccc(NC(=O)CSc2nnc(-c3ccccn3)n2C)cc1`, for which the viability in assay [1] is 115% (inactive); in assay [2], 91.5% (inactive); in assay [3] (setting [6]), 92.3%; in assay [3] (setting [7]), 91.5%. In addition, in assay [3] (H69AR cells + 2 uM doxorubicin), the differential viability (reversal) is -0.845% (inactive). The inhibition in assay [4] was -7.73% (inactive); in assay [5] it was -8.89% (inactive).

`COc1ccccc1-n1c(C)nnc1SCC(=O)Nc1cccc(C(C)=O)c1`: the viability in assay [1] was 101% (inactive); in assay [2], 104% (inactive); in assay [3] (setting [6]), 97%; in assay [3] (setting [7]), 104%. In addition, the differential viability (reversal) in assay [3] (H69AR cells + 2 uM doxorubicin) was 6.48% (inactive). The inhibition in assay [4] was -4.4% (inactive); in assay [5], 17.9% (inactive).

Consider `Cc1ccc(S(=O)(=O)NC(C(=O)OCC(=O)NC2CCS(=O)(=O)C2)C(C)C)cc1` (stereo not drawn), for which the viability was 98.1% (inactive) in assay [1], 92.9% (inactive) in assay [2], 92.8% in assay [3] (setting [6]) and 92.9% in assay [3] (setting [7]). For the same molecule, in assay [3] (H69AR cells + 2 uM doxorubicin), the differential viability (reversal) was 0.03% (inactive). For the same molecule, the inhibition is -1.69% (inactive) in assay [4] and 0.63% (inactive) in assay [5].

For the molecule `CCOC(=O)C1CCCN(C(=O)CNS(=O)(=O)c2ccc(Br)s2)C1` (stereo not drawn), the viability in assay [1] is 108% (inactive); in assay [2] it was 95.7% (inactive); in assay [3] (setting [6]) it was 78%; in assay [3] (setting [7]), 95.7%. Also, the differential viability (reversal) in assay [3] (H69AR cells + 2 uM doxorubicin) was 17.7% (inactive). In addition, the inhibition in assay [4] was -6.71% (inactive); in assay [5] it was 4.13% (inactive).

These data come from PubChem BioAssay.
